Published values gathered from unrelated publications.
Compare with care: the assays were run in different laboratories. Values after ≈ are worked out from the molar mass of the structure shown.
Technique: broth dilution

`O=C(Nc1ccc2ccccc2c1)c1ccc(COC(Cn2ccnc2)c2ccc(Cl)cc2Cl)cc1` (centres unmarked) gave an MIC80 of 32 µg/mL (≈ 62 µM) (Lodderomyces parapsilosis; microbial growth).
With `O=C(O[C@@H]1O[C@@H]2COC(=O)c3cc(O)c(O)c(O)c3-c3c(cc(O)c(O)c3O)C(=O)O[C@H]([C@H]1O)[C@@H]2O)c1cc(O)c(O)c(O)c1` the MIC was 200 µg/mL (≈ 315 µM) (Streptococcus sobrinus; microbial growth; 24 h).
`Cc1ccc(NC(=O)c2ccc(COC(Cn3ccnc3)c3ccc(Cl)cc3Cl)cc2)cc1` (centres unmarked) has an MIC80 of 0.06 µg/mL (≈ 0.125 µM) (Lodderomyces parapsilosis; microbial growth).
For `O=c1oc2c(O)c(O)cc3c(=O)oc4c(O)c(O)cc1c4c23`, the MIC was 100 µg/mL (≈ 331 µM) (Streptococcus sobrinus; microbial growth; 24 h).
For `O=C(Nc1cccc(F)c1)c1ccc(COC(Cn2ccnc2)c2ccc(Cl)cc2Cl)cc1` (centres unmarked), the MIC80 was 0.125 µg/mL (≈ 0.258 µM) (Lodderomyces parapsilosis; microbial growth).
With `C/C(=N\C(=S)/N=C(\C)c1c(O)c2ccccc2oc1=O)c1c(O)c2ccccc2oc1=O` the MIC was 3.9 µg/mL (≈ 8.7 µM) (Aspergillus niger; microbial growth; 48 h).
For `O=C1O[C@H]2[C@@H]3OC(=O)c4cc(O)c(O)c(O)c4-c4c(O)c(O)c5oc(=O)c6c(c(O)c(O)c7oc(=O)c4c5c76)-c4c(cc(O)c(O)c4O)C(=O)OC[C@H]3OC(O)[C@@H]2OC(=O)c2cc(O)c(O)c(O)c2-c2c1cc(O)c(O)c2O` (mixture of isomers), the MIC was 100 µg/mL (Streptococcus sobrinus; microbial growth; 24 h).
`C/C(=N\C(=N)/N=C(\C)c1c(O)c2ccccc2oc1=O)c1c(O)c2ccccc2oc1=O` gave an MIC of 62.5 µg/mL (≈ 145 µM) (Aspergillus niger; microbial growth; 48 h).
`O=C(Nc1ccccc1)c1ccc(COC(Cn2ccnc2)c2ccc(Cl)cc2Cl)cc1` (centres unmarked) has an MIC80 of 0.125 µg/mL (≈ 0.268 µM) (Lodderomyces parapsilosis; microbial growth).
`O=C1OC[C@H]2OC(O)[C@H](O)[C@@H](O)[C@@H]2OC(=O)c2cc(O)c(O)c(O)c2-c2c(O)c(O)c3oc(=O)c4c(c(O)c(O)c5oc(=O)c2c3c54)-c2c1cc(O)c(O)c2O` (mixture of isomers) gave an MBC of 200 µg/mL (Streptococcus sobrinus; microbial killing).
With `COc1ccc(NC(=O)c2ccc(COC(Cn3ccnc3)c3ccc(Cl)cc3Cl)cc2)cc1` (centres unmarked) the MIC80 was 0.125 µg/mL (≈ 0.252 µM) (Lodderomyces parapsilosis; microbial growth).
`Oc1cc(O)c2c(c1)O[C@H](c1cc(O)c(O)c(O)c1)[C@@H](O)C2` has an MBC of 400 µg/mL (≈ 1310 µM) (Streptococcus sobrinus; microbial killing).
With `COc1cc(C=O)ccc1OC1=C(Cl)C(=O)c2ccccc2C1=O` the MIC was 12 µg/mL (≈ 35 µM) (Aspergillus niger; microbial growth).
For `C/C(=N\c1nc(N)nc(/N=C(\C)c2c(O)c3ccccc3oc2=O)n1)c1c(O)c2ccccc2oc1=O`, the MIC was 31.2 µg/mL (≈ 62.7 µM) (Aspergillus niger; microbial growth; 48 h).
The MIC of `C[C@@H]1O[C@@H]1P(=O)(O)O` is reported as 31.2 µg/mL (Neisseria gonorrhoeae; microbial growth; ATCC49226).
For `O=C(Nc1ccc(Br)cc1)c1ccc(COC(Cn2ccnc2)c2ccc(Cl)cc2Cl)cc1` (centres unmarked), the MIC80 was 0.125 µg/mL (≈ 0.229 µM) (Lodderomyces parapsilosis; microbial growth).
`C/C(=N\N=C(/C)c1c(O)c2ccccc2oc1=O)c1c(O)c2ccccc2oc1=O` has an MIC of 125 µg/mL (≈ 309 µM) (Aspergillus niger; microbial growth; 48 h).
With `CC1CCC(C(C)C)C(OC2=C(Cl)C(=O)c3ccccc3C2=O)C1` (centres unmarked) the MIC was 12 µg/mL (≈ 34.6 µM) (Aspergillus niger; microbial growth).
For `C[C@@H]1O[C@@H](OC[C@H]2O[C@@H](Oc3c(-c4ccc(O)c(O)c4)oc4cc(O)cc(O)c4c3=O)[C@H](O)[C@@H](O)[C@@H]2O)[C@H](O)[C@H](O)[C@H]1O`, the MIC was 200 µg/mL (≈ 328 µM) (Streptococcus sobrinus; microbial growth; 24 h).
`C/C(=N\CCNCCNCC/N=C(\C)c1c(O)c2ccccc2oc1=O)c1c(O)c2ccccc2oc1=O` gave an MIC of 31.2 µg/mL (≈ 60.3 µM) (Aspergillus niger; microbial growth; 48 h).
